Data on 2 molecules can be found in ChEMBL document CHEMBL1152770, “Inhibitors of hepatitis C virus polymerase: synthesis and biological characterization of unsymmetrical dialkyl-hydroxynaphthalenoyl-benzothiadiazines” (J Med Chem, 2009).

Data set [1] can be described thus: n-Octanol-phosphate buffer distribution coefficient, log D at pH 7.4. Format: physicochemical. A digest of the protocol:
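Compound was dissolved in n-octanol and mixed with 50 mM phosphate buffer, isotonic with NaCl, pH 7.4. The mixture was tumbled at 25 °C, 25 rpm, for 2-3 days, then centrifuged to split the phases. Each phase was assayed by reverse-phase HPLC (UV 262 nm) against a linear standard curve. D is the octanol/buffer concentration ratio.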

A short description of data set [2]: Solubility in polyethylene glycol 400 at 25 deg C. It is filed as physicochemical. The method in brief:
(§1)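 Equilibrium solubility in PEG 400, in 50 mM citrate buffer pH 4 or in 50 mM phosphate buffer pH 7.4. Buffers brought to ionic strength 0.155 M with NaCl. Vials rotated at 25 °C for 4 days, final pH measured, then supernatant assayed by reverse-phase HPLC at 262 nm against a linear standard curve.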

Data set [3] in a line: Aqueous solubility in 50 mM phosphate buffer at pH 7.4. It is filed as physicochemical. A digest of the protocol:
as §1

The nature of data set [4]: Ratio of drug level in liver to plasma in rat at 5 mg/kg, po after 12 hrs. Details: dose 5 mg/kg, route oral. It is filed as ADME, organism-based. A digest of the protocol:
(§2)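 Rats dosed orally at 5 mg/kg, four groups, sacrificed at 6 and 12 h. Plasma and liver homogenate extracted by acetonitrile protein precipitation with internal standard and quantified by LC-MS (negative-ion MRM). Liver/plasma ratio taken from the two concentrations.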

A short description of data set [5]: Drug level in rat liver at 5 mg/kg, po after 6 hrs. Format: ADME, organism-based. Set-up: dose 5 mg/kg, route oral. The conditions noted are these: read-out: Drug uptake. A digest of the protocol:
as §2

Data set [6] can be described thus: Plasma concentration in rat at 5 mg/kg, po after 12 hrs. It is filed as ADME, organism-based. Set-up: dose 5 mg/kg, route oral. The method in brief: (§3)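 Vehicle DMSO:PEG400 (10:90, v/v). Dosing at 5 mg/kg in rat and monkey; dog 5 mg/kg or 2.5 mg/kg. Protein precipitation with acetonitrile, then LC-MS/MS in negative-ion MRM (m/z 516.2→437.0) against spiked standards with internal standard.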

The nature of data set [7]: Ratio of drug level in liver to plasma in rat at 5 mg/kg, po after 6 hrs. It is filed as ADME, organism-based. Details: dose 5 mg/kg, route oral. The method in brief: as §2
A short description of data set [8]: Drug level in rat liver at 5 mg/kg, po after 12 hrs. It is filed as ADME, organism-based. Set-up: dose 5 mg/kg, route oral. The conditions noted are these: read-out: Drug uptake. The method in brief:
as §2

Data set [9] can be described thus: Plasma concentration in rat at 5 mg/kg, po after 6 hrs. Format: ADME, organism-based. Details: dose 5 mg/kg, route oral. The method in brief:
as §3

A value given as a limit tells only on which side of the number the result lay.

The logD is the decadic logarithm of the distribution of all forms, ionised or not, between an organic phase and buffer at a given pH. The low end stands for a more hydrophilic compound, the high end for a more lipophilic compound. By solubility is commonly meant the dissolved amount per volume that the medium holds. What is called Kp is tissue or fluid exposure divided by exposure in the circulation.

As to `CS(=O)(=O)Nc1ccc2c(c1)S(=O)(=O)N=C(c1c([O-])c3ccccc3n(NC3CCC3)c1=O)N2.[Na+]`, the logD in data set [1] is 1.45. In addition, the solubility in data set [2] was over 191.8 mg/mL; in [3] it was under 0.07 µg/mL.
Turning to `CC(C)(C)CC[C@@]1(C)C(=O)C(C2=NS(=O)(=O)c3cc(NS(C)(=O)=O)ccc3N2)=C(O)c2ccccc21`, the partition ratio (Kp) at 12 h in data set [4] was found to be 20. The concentration at 6 h came to 21800 ng/g in [5] and 2240 nM in [9]. The concentration at 12 h in data set [6] came out at 320 nM; in [8], 4190 ng/g. In addition, the Kp at 6 h in data set [7] was found to be 17.
